Legend:
Rattus norvegicus [1] = assay: Antianaphylactic activity in po dosed male Sprague-Dawley rat assessed as inhibition of egg albumin/Bordetella pertussis-induced passive cutaneous anaphylaxis reaction; format: functional; conditions: read-out: ID50 (the source's name)
Summary of the method: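 Homologous rat PCA used 72-h skin sensitization with fourfold-diluted anti-egg albumin serum, raised with B. pertussis adjuvant, in 8-week rats (~280 g). Drug was suspended in 3% gum arabic and given orally 5 min before iv challenge with egg albumin 5 mg plus Evans blue 10 mg. Dye-leakage area (mm2) was measured after 30 min. ID50 by least squares on log dose vs area, with 95% confidence limits.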

Rattus norvegicus [2] = assay: Antianaphylactic activity in iv dosed male Sprague-Dawley rat assessed as inhibition of egg albumin/Bordetella pertussis-induced passive cutaneous anaphylaxis reaction; format: functional; conditions: read-out: ID50 (the source's name)
Summary of the method: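 Sera from rats sensitized with im egg albumin plus ip sterilized B. pertussis (collected day 12) were diluted fourfold and injected intradermally into dorsal skin of 8-week rats (~280 g). At 72 h, rats received iv egg albumin 5 mg plus Evans blue 10 mg. Drug in saline or PEG 400 was given iv immediately before challenge. Dye-leakage area (mm2) was read at 30 min. ID50 by least squares on log dose, with 95% confidence limits.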

SMILES | ED50 (Rattus norvegicus [1]) | ED50 (Rattus norvegicus [2])
CCc1ccc2occ(-c3nnn[nH]3)c(=O)c2c1 | 5.9 mg/kg | 0.25 mg/kg
C=Cc1ccc2occ(-c3nnn[nH]3)c(=O)c2c1 |  | 0.49 mg/kg
CCc1ccc(O)c(C(=O)O)c1 |  | > 20 mg/kg
CC(C)(O)c1ccc2occ(-c3nnn[nH]3)c(=O)c2c1 |  | 1.13 mg/kg
CCC(O)c1ccc2occ(-c3nnn[nH]3)c(=O)c2c1 (stereo not given) | > 20 mg/kg | 0.3 mg/kg
CCCC(O)c1ccc2occ(-c3nnn[nH]3)c(=O)c2c1 (stereo not given) |  | 1.07 mg/kg
CC(O)c1ccc2occ(-c3nnn[nH]3)c(=O)c2c1 (stereo not given) | 13.4 mg/kg | 0.56 mg/kg
O=c1c(-c2nnn[nH]2)coc2ccc(CO)cc12 |  | 0.34 mg/kg
CCc1ccc2occ(-c3nnnn3[C@@H]3O[C@H](C(=O)[O-])[C@@H](O)[C@H](O)[C@H]3O)c(=O)c2c1.[Na+] |  | > 20 mg/kg
CCC(=O)c1ccc2occ(-c3nnn[nH]3)c(=O)c2c1 |  | 0.29 mg/kg
CC(=O)c1ccc2occ(-c3nnn[nH]3)c(=O)c2c1 | 6.6 mg/kg | 0.24 mg/kg
CC(=O)OC(C)c1ccc2occ(-c3nnn[nH]3)c(=O)c2c1 (stereo not given) | > 20 mg/kg | 
O=c1c(-c2nnn[nH]2)coc2ccc(CCO)cc12 | > 20 mg/kg | 0.21 mg/kg
O=c1c(-c2nnn[nH]2)coc2ccc(C(O)CO)cc12 (stereo not given) | > 20 mg/kg | 0.57 mg/kg
O=C([O-])c1cc(=O)c2c(OCC(O)COc3cccc4oc(C(=O)[O-])cc(=O)c34)cccc2o1.[Na+].[Na+] [CROMOLYN SODIUM] | > 100 mg/kg | 1.33 mg/kg
O=Cc1ccc2occ(-c3nnn[nH]3)c(=O)c2c1 | > 20 mg/kg | 1.1 mg/kg
O=C(O)Cc1ccc(O)c(C(=O)O)c1 |  | > 20 mg/kg

— ChEMBL document CHEMBL3228044, “Studies on antianaphylactic agents. 6. Synthesis of some metabolites of 6-ethyl-3-(1H-tetrazol-5-yl)chromone and their analogues” (1979)
